An excerpt weighted towards active compounds, which were near 2.3% of everything screened.
KLF5 inhibitor: inhibitors of KLF5 expression; DLD-1 KLF5 promoter-luciferase reporter, luminescence; inhibition, % at 5 µM; 0.23% of 290,000 active;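 active = inhibition above a per-plate limit of that plate's mean compound inhibition plus 3 SD, cut at about 60% in these data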;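 also: 0% = DMSO wells and 100% = LY294002 at 200 µM; higher means less KLF5 promoter-driven luciferase light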
Bfl-1 A1 inh: inhibitors of the anti-apoptotic protein A1, read as caspase activation; MEF A1-2A-BIM cells, Caspase-Glo 3/7 luminescence, 3 h; percent of clofoctol response, vehicle zero; 0.066% of 330,000 active; caspase activation, % (test concentration not listed); AID 2462;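 active = over half of replicate activation scores above 10%, or exactly half above 10 with the replicate mean above 10; inconclusive = replicate mean below 10 yet half the replicates above 10; inactive = over half of replicates below 10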
HIF act: HIF pathway transcriptional activation | 0.32% of 300,000 active | AID 1910 | U2OS HRE-luciferase reporter, luminescence; normalized: DMSO 0%, desferrioxamine 100% | activation, % at 7.5 µM (by protocol);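 active = mean activation of at least 10% of the iron chelator positive control signal, with at least half of replicates also reaching 10%; inconclusive = mean and replicate majority disagree about reaching 10%; inactive = mean and most replicates under 10%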
T cruzi inh: T. cruzi replication inhibition | 1.4% of 300,000 active | AID 1885 | T. cruzi beta-gal in NIH3T3, luminescence, 90 h | inhibition, % (test concentration not listed);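 active = mean inhibition across valid replicates above about 55%, limit read from the data; inconclusive = mean below that limit but half or more replicates reach it; inactive = mean below it, under half of replicates reach it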;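 also: signal also drops with host cell toxicity which is not excluded here; 0% = plate median of DMSO wells and 100% = zero luminescence signal; higher percent means less beta-gal luminescence so fewer parasites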
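System: mouse NIH/3T3 fibroblasts infected with β-gal-expressing T. cruzi Tulahuen C4 / Input: NIH/3T3 cells, 5,000 per well / Buffer or medium: Low-serum DMEM with 2% FBS / Probe or stimulus: 5000 reporter trypomastigotes per well / Schedule: ≥90 h infection period, 3 h prior cell attachment / Measured by: GalScreen luminescence, 60 min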
Beta cell apopt: beta cell apoptosis inhibition. protection from apoptosis, % (concentration not given with the values). INS-1E cytokine-induced death, ATP luminescence, 48 h; percent of positive-control rescue, neutral wells zero. 0.8% of 300,000 active;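 active = Every replicate reaches about 75%, or at least half do and their mean reaches it too, limit read from the data; inconclusive = At least half of replicates reach the limit but their mean does not; inactive = Under half of replicates reach the limit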;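 also: 0% = cytokine-treated negative control wells and 100% = positive control rescue; higher means more ATP so stronger rescue from cytokine killing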
An asterisk follows results filed as active; ? = inconclusive; / = no result given.

SMILES	KLF5 inhibitor	Bfl-1 A1 inh	HIF act	T cruzi inh	Beta cell apopt
O=C(Nc1ccc(N2CCCC2)c(Cl)c1)c1ccc(Br)o1	-59	-3	3	55*	23
CC(C)(C)C1C/C(=C/c2ccccn2)C(=O)/C(=C/c2ccccn2)C1 (centres undefined)	4	?	-5	40	109*
Cc1cc(C)c(C#N)c(SCc2nnc(-c3ccccc3[N+](=O)[O-])o2)n1	-152	1	2	69*	4
COC(=O)c1c(NC(=O)CN2C(=O)NC3(CCC(C(C)(C)C)CC3)C2=O)sc2c1CCCCC2 (centres undefined)	-16	-1	0	58*	15
COc1ccc(/C(O)=C2/C(=O)C(=O)N(c3ccccn3)C2c2cccc(Cl)c2)cc1 (centres undefined)	-32	0	2	-4	/
COc1cccc(C(=O)SC2=NCCS2)c1	-23	-1	327*	-12	-9
CCC(NC(=O)C(C)NC)C(=O)N1CCCC1C(=O)NC1CCCc2ccccc21 (centres undefined)	/	?	/	/	36
CCN1CCN(c2ccc(S(=O)(=O)N3CCCCC3)cc2NC(=O)c2ccc([N+](=O)[O-])o2)CC1	/	0	1	60*	102*
O=C(c1ccc([N+](=O)[O-])s1)N1CCN(c2ccccc2)CC1	-35	0	0	69*	43
Cc1cc(C)c[n+](CC(=O)c2c(C)cc(C)c([N+](=O)[O-])c2C)c1	-32	1	-2	-2	-3
COc1ccc(S(=O)(=O)N(C)C)cc1NC(=O)CN1C(=O)NC2(CCCC2)C1=O	1	0	-2	-6	-2
COc1ccc(C2C(C(=O)NCc3ccco3)c3ccccc3C(=O)N2C)cc1 (centres undefined)	6	0	-1	-11	-3
CCc1ccc2oc(=O)cc(CN3CCN(Cc4ccccc4)CC3)c2c1	0	2	-1	61*	4
O=C(Nc1nc2ccccc2[nH]1)c1ccc(F)cc1	-15	-14	-2	-8	24
O=[N+]([O-])c1ccc(S(=O)(=O)Nc2ccc(-c3csc(-c4ccccc4)n3)cc2)cc1	-1	0	1	66*	9
COc1cccc(/C=N/NC(=O)c2c(C)nc3ccc(Br)cn23)c1O	49	0	32*	69*	82*
O=S(=O)(Nc1ccc(Br)cn1)c1ccc(Cl)s1	-12	0	0	0	6
COCCOC1CCN(C(=O)c2cc(COc3ccc(-n4cncn4)cc3)on2)CC1	-4	0	1	-4	-4
COc1cc2nc(SCc3ccc(C(F)(F)F)cc3)n(Cc3cccs3)c(=N)c2cc1OC	13	1	0	27	-3
C=CCNC(=S)N/N=C/c1ccc(-c2ccc(OC)cc2)o1	8	-2	4	91*	14
COc1ccc(OC)c2sc(N3CCN(C(=O)c4ccc([N+](=O)[O-])s4)CC3)nc12	/	-1	-1	67*	/
CNc1ccccc1NC(=O)C1CCCN1C(=O)OCc1ccccc1 (centres undefined)	-21	0	0	-9	-1
Cc1nc2ccccc2n1/N=C/c1ccc([N+](=O)[O-])s1	8	0	0	39	109*
CCC(=O)NC(c1ccco1)c1cc(Cl)c2cccnc2c1O (centres undefined)	13	0	2	63*	24
C(=N\Nc1nc2ccccc2[nH]1)/c1cccc2cccnc12	26	-2	271*	31	/
SMILES	KLF5 inhibitor	Bfl-1 A1 inh	HIF act	T cruzi inh	Beta cell apopt
Cc1ccc(C(=O)Nc2ccc3c(c2)OCCO3)c(C)c1	65*	1	-4	-3	2
C/C(=N\Nc1nc(C)cc(-c2ccccc2)n1)c1ccc(O)cc1	-63	-1	-1	-3	83*
O=C1C=C(Nc2ccccc2)c2ccccc2C1=O	-2	/	-3	-17	/
CCOC(=O)c1ccccc1NC(=O)CSc1nc2ccccc2c(=O)n1CCCN1CCOCC1	/	1	/	/	3
CCc1ccc(OCC(=O)NC(NC(=S)Nc2ccc(C)cc2C)C(Cl)(Cl)Cl)cc1 (centres undefined)	-15	0	-2	31	95*
CC(=O)N1CCN(c2ccc(S(=O)(=O)N3CCCCC3)cc2[N+](=O)[O-])CC1	/	1	/	/	2
Cc1ccc(NNC(=O)c2ccno2)cc1C	-5	-1	-1	9	6
N#Cc1c(C(F)(F)F)cc(-c2cccs2)nc1SCc1cccnc1	-10	0	0	27	/

From PubChem
